Assay outcomes from PubChem.
CXCR6 block: CXCR6 receptor inhibitors, primary screen, cell-based, beta-arrestin, luminescence, CHO-K1 PathHunter, 1536-well. C-X-C chemokine receptor type 6 (Homo sapiens), O00574. hit rate 0.36% among 360,000. inhibition, % at 20 µM; in the data active means inhibition above about 34%, passing the limit was not always enough;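 further: antagonist mode with CXCL16 agonist at 10 nM final; 0% = 10 nM CXCL16 with DMSO and 100% = unstimulated wells without agonist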
CCR6 antag: CCR6 receptor antagonists, primary screen, cell-based, CHO-K1, luminescence, beta-arrestin, uHTS; CHO-K1 CCR6 PathHunter beta-arrestin, CCL20-stimulated; inhibition, % at 20 µM; hit rate 0.49% among 340,000;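 active means compounds whose inhibition of the agonist-driven luminescence signal at 20 µM reaches about 50%, limit read from the data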;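 further: cells stimulated with CCL20 at 14 nM final; plate controls were DMSO with CCL20 for no effect and DMSO without agonist for full effect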
APJ ag: agonists of human apelin receptor APJ, primary screen, CHO-K1 cells, PathHunter beta-arrestin, luminescence. 0% DMSO wells, 100% apelin. activation, % at 20 µM. hit rate 0.11% among 330,000. AID 2520, 2010;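 active means activation more than six SD over the plate average, tested at 20 µM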;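 further: 0% = DMSO alone and 100% = apelin-13 at 10 nM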
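Assay system: CHO-K1 cells stably expressing ProLink-tagged human APJ and arrestin–beta-gal acceptor. Compound dosing: 20 µM single point, 1% DMSO. Times: 16-18 h seeding, 90 min dark compound exposure, 60 min detection. Detection: beta-gal luminescence. Evaluation: APJ–arrestin association signal. Controls: negative DMSO alone, positive Apelin-13 at 10 nM.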
EBI2 antag: EBI2 receptor antagonists, beta-arrestin recruitment, primary screen, cell-based, luminescence, 7a,25-OHC stimulation, uHTS. G-protein coupled receptor 183 (Homo sapiens), P32249. 7a,25-OHC stimulated. inhibition, % at 5 µM. hit rate 0.81% among 360,000. AID 651636, 2012; in the data active means inhibition above about 38%;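 further: enzyme fragment complementation signal reports receptor beta-arrestin coupling in cells; 0% = agonist plus DMSO wells and 100% = wells without agonist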
Target sequence (P32249 whole entry, looked up, the tested form may be a part): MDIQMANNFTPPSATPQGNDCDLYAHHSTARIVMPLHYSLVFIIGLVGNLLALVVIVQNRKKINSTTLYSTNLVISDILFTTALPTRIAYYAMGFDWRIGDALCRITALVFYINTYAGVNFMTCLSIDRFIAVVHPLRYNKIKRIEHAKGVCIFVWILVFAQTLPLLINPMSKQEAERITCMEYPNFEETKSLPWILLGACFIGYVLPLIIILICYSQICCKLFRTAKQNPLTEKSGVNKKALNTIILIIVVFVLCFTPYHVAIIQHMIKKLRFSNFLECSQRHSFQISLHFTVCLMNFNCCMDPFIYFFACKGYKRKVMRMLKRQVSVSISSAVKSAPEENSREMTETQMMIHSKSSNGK
APJ antag: antagonists of human apelin receptor APJ, primary screen, CHO-K1 cells, beta-arrestin complementation, luminescence | P35414 | inhibition, % at 20 µM | hit rate 0.32% among 330,000;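 active means inhibition above about 40% at 20 µM, limit read from the data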;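 further: cells challenged with 10 nM apelin-13 agonist together with compound; plate controls were apelin-13 plus DMSO wells for no effect and DMSO wells lacking apelin-13 for full effect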
m5-HT2A agonist: mouse Htr2a agonists via beta-arrestin recruitment, primary screen, cell-based, luminescence; 5-hydroxytryptamine receptor 2A (Mus musculus), P35363; CHO-K1 mHTR2A beta-arrestin complementation; percent of 30 µM serotonin response; activation, % at 7.6 µM; hit rate 0.66% among 360,000;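 active means activation above a run cutoff, the mean activation of all tested compounds plus 3 SD, cut at about 14% in these data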;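 further: 0% = plate median of compound wells and 100% = 30 µM serotonin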
APJ antag conf: APJ antagonists blocking beta-arrestin recruitment, confirmation, cell-based, luminescence, single concentration, uHTS hits; shares compounds with APJ antag; antagonist mode; inhibition, % at 20 µM; hit rate 66% among 950; in the data active means inhibition above about 50%
Starred values were filed as active, the others as inactive; / = no result shown. Hits are enriched below; roughly 2.1% of the tested compounds scored in any of these assays.

SMILES | CXCR6 block | CCR6 antag | APJ ag | EBI2 antag | APJ antag | m5-HT2A agonist | APJ antag conf
Cc1cc(C)nc(NS(=O)(=O)c2ccc(NC(=S)NC(=O)C3CCCC3)cc2)n1 | 11.3 | 8.3 | -3.7 | 3.3 | 42.9* | 1.2 | 24.3
N#Cc1cnn2c(-c3cccc(C(F)(F)F)c3)ccnc12 | 0.7 | -2.6 | -3.8 | 0.8 | 13.0 | 2.7 | /
COCCN(CCOC)C(=O)C1CCN(c2ccc(S(=O)(=O)N3CCOCC3)cc2[N+](=O)[O-])CC1 | 10.8 | 4.1 | -8.6 | -4.3 | 8.5 | 6.6 | /
CCCCCCCCCCCCCCCC(O)C(N)CO (stereo not given) | 9.1 | 23.7 | -3.1 | 3.2 | 40.8* | -0.3 | 46.8
CCOc1cc(/C=C2\SC(=O)N(CC(=O)Nc3ccccc3F)C2=O)cc([N+](=O)[O-])c1O | 27.6 | 39.6 | -7.2 | 5.5 | 54.0* | 0.7 | 78.6*
O=C(c1ccco1)N1CCN(Cc2c(F)cccc2Cl)CC1 | -6.6 | 1.9 | 0.5 | -4.0 | 5.4 | 9.6 | /
Cc1ccc(N=Cc2cc(Cl)cc(Cl)c2O)nc1 | 4.4 | 12.9 | -1.4 | -12.8 | -9.5 | -2.0 | /
COc1ccccc1NS(=O)(=O)c1cc([N+](=O)[O-])ccc1N/N=C/c1c(C)[nH]c2ccccc12 | 46.4* | 58.5* | -13.2 | 39.1* | 58.3* | 4.3 | 84.0*
CN(C)S(=O)(=O)c1ccc2c(c1)/C(=C/c1cc3c([nH]1)CCCC3)C(=O)N2 | 12.6 | 21.5 | -5.5 | 49.5* | 40.1* | -0.5 | 22.8
Cn1c2ccccc2c2cc([N+](=O)[O-])ccc21 | 8.6 | 3.6 | -2.5 | 3.9 | 9.1 | 1.8 | /
O=C(CSc1nnc2ccccn12)Nc1ccc(N2CCOCC2)cc1 | -1.5 | -13.0 | -1.5 | 5.6 | 3.5 | 5.6 | /
O=C(N/N=C\c1ccco1)c1cncc(Br)c1 | / | / | -1.2 | / | -13.0 | / | /
Cc1ccc(C2=NC(=O)/C(=C/c3cc(O)c(O)c(Br)c3)S2)cc1 | 32.4 | 48.5 | -7.8 | 4.1 | 22.0 | -0.8 | /
CCCCCOC(=O)c1c(N)n(CCOC)c2nc3ccccc3nc12 | 7.8 | 9.3 | -11.1 | 11.3 | 43.5* | 11.2 | -3.1
O=C(Oc1ccccc1)c1cccc(COC(=O)c2cnccn2)c1 | -3.6 | 18.3 | -1.3 | -2.2 | 25.0 | -3.4 | /
CCN(Cc1ccc2c(c1)OCCO2)C(=O)CN1C(=O)NC2(CCc3ccccc32)C1=O (stereo not given) | -2.0 | -1.7 | -5.2 | -0.7 | 5.6 | -7.1 | /
Cc1ccn(CC(=O)N2CCCC(Nc3ccc(F)c(F)c3)C2)n1 (stereo not given) | -0.5 | 10.8 | 4.2 | -11.0 | -4.0 | 1.0 | /
O=C(c1cccs1)c1cn(CC(=O)N2CCc3ccccc3C2)c2ccccc12 | 0.1 | 24.9 | -22.4 | -2.7 | 42.8* | 0.8 | 28.4
CCN(CC)C(=S)SSC(=S)N(CC)CC | 50.6* | 59.6* | -14.8 | 12.3 | 71.0* | 1.0 | 107.7*
Cc1cc(C(=O)NNc2ccc(C)c(C)c2)no1 | 17.0 | 21.8 | -12.1 | 2.8 | 42.0* | 1.2 | 114.3*
N#CC(c1cccc(Cl)c1)c1ccc2c(C(F)(F)F)cc(C(F)(F)F)nc2n1 (stereo not given) | 35.3 | 49.8 | -10.2 | -35.3 | 45.6* | -1.6 | 75.8*
CC(C)(C)C(=O)NNC(=O)c1cc(C(C)(C)C)nn1Cc1ccccc1 | 2.5 | 3.6 | -1.3 | 8.4 | 1.2 | 5.4 | /
CCc1ccc(S(=O)(=O)N/N=C(/C)c2ccncc2)cc1 | -17.8 | -1.4 | 5.9 | -7.4 | -14.0 | -2.0 | /
Cc1cccc(N=Nc2ccc(O)c3ncccc23)c1 | 37.1 | 33.4 | -12.0 | 31.5 | 41.8* | -4.0 | 83.1*
CCN(CC)S(=O)(=O)c1cc(OC)ccc1N=Nc1ccc(O)c2ncccc12 | 36.2 | 54.9* | -3.4 | 2.6 | 43.1* | -8.0 | 49.5
COc1cccc(-c2c(-c3cc(OC)cc(OC)c3)n(C)c3ccc(-c4ccc5[nH]ccc5c4)cc23)c1 | 7.1 | 4.3 | -1.3 | 8.4 | 4.6 | 8.0 | /
